We go through three molecules from paper PMC4822987 (Acta crystallographica. Section F, Structural biology …, 2016).

Structures are written as SMILES.

For assay [1], the system named is S. mansoni arginase. As to conditions: relative to ABH, ref Hai et al., 2014; cited from earlier work.
Assay [2] deals with Leishmania mexicana arginase (LmARG) (Leishmania mexicana, UniProt Q6TUJ5). Nature of the assay: Inhibitory activity assay, colorimetric arginase activity. It counts as biochemical. An outline of the steps:
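Recombinant LmARG (1 µM) started the reaction in 50 mM EPPS pH 8.0 with 100 µM MnCl2 and 30 mM L-arginine at 21°C. After 20 min it was stopped with H2SO4/H3PO4 acid plus α-isonitrosopropiophenone dye, then heated at 90°C for 1 h. Urea was read at 550 nm. Ki came from IC50 via Cheng–Prusoff, with Km from 0.5–150 mM arginine.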

The test system of assay [3] is human arginase I. Conditions: relative to ABH, ref Van Zandt et al., 2013; cited from earlier work.
Assay [4] concerns human arginase II. Conditions: relative to ABH, ref Golebiowski et al., 2013; cited from earlier work.

As to `N[C@](CCCCB(O)O)(CCN1CCCCC1)C(=O)O` [ABHPE, (R)-2-amino-6-borono-2-[2-(piperidin-1-yl)ethyl]hexanoic acid], the “improved affinity in comparison with parent inhibitor ABH” value in assay [1] is on record as 5.0 fold. In addition, in assay [2], half-maximal inhibition (IC50) was put at 2100 ± 300 nM and the inhibitory constant (Ki) came out at 1400 ± 200 nM. Further, the “improved inhibitory potency (IC50) in comparison with parent inhibitor ABH” value in assay [3] is recorded as 6.5 fold. The “improved inhibitory potency in comparison with parent inhibitor ABH” value in assay [4] was 3.8 fold.

Consider `N[C@@](CCCCB(O)O)(C(=O)O)C1CCN(Cc2ccc(Cl)c(Cl)c2)CC1` (racemic) [ABHDP, (R)-2-amino-6-borono-2-[1-(3,4-dichlorobenzyl)piperidin-4-yl]hexanoic acid], for which, in assay [1], the “improved affinity in comparison with parent inhibitor ABH” value was 2.4 fold. Also, in assay [2], the concentration for half-maximal inhibition (IC50) was determined as 1700 ± 400 nM and the Ki amounted to 1100 ± 300 nM. Moreover, in assay [3], the “improved inhibitory potency (IC50) in comparison with parent inhibitor ABH” value is given as 7.4 fold. Further, the “improved inhibitory potency in comparison with parent inhibitor ABH” value in assay [4] is reported as 7.4 fold.

In assay [2], `N[C@@H](CCCCB(O)O)C(=O)O` [ABH, 2-(S)-amino-6-boronohexanoic acid, reference compound] showed a half-maximal inhibitory concentration (IC50) of 1300 ± 200 nM and a Ki of 900 ± 100 nM.

Usually IC50 stands for the point on the concentration scale where inhibition reaches its midpoint. Low readings indicate greater potency in that assay, high ones weaker potency in that assay. As a reminder, the Ki is the equilibrium dissociation constant of an inhibitor or competing ligand from its target. Read a low Ki as a stronger hold on the target.
